Drawing on ChEMBL document CHEMBL1148322, “Synthesis and quantitative structure-activity relationship of hydrazones of N-amino-N'-hydroxyguanidine as electron acceptors for xanthine oxidase” (J Med Chem, 2004), this text covers Acceptor activity for 51 molecules.

SMILES strings stand for the structures.

The target of this data set is Xanthine dehydrogenase/oxidase (Bos taurus, UniProt P80457). Kind of data set: Electron acceptor activity on bovine milk xanthine oxidase using xanthine as reducing substrate. Particulars: cattle. Put shortly: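 Run anaerobically at 25 °C in a sealed cuvette with 25 mM Tris-HCl, 1 mM EDTA, pH 7.5. All solutions were argon-gassed for at least 10 min, and the reaction was started by injecting milk xanthine oxidase. Readings from anaerobic controls lacking the acceptor were subtracted. Uric acid formation was read as the increase in absorbance at 295 nm (ε 12.4 mmol⁻¹ cm⁻¹), expressed per min per unit enzyme, as the mean of three determinations.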
Xanthine dehydrogenase/oxidase, sequence (P80457 whole entry): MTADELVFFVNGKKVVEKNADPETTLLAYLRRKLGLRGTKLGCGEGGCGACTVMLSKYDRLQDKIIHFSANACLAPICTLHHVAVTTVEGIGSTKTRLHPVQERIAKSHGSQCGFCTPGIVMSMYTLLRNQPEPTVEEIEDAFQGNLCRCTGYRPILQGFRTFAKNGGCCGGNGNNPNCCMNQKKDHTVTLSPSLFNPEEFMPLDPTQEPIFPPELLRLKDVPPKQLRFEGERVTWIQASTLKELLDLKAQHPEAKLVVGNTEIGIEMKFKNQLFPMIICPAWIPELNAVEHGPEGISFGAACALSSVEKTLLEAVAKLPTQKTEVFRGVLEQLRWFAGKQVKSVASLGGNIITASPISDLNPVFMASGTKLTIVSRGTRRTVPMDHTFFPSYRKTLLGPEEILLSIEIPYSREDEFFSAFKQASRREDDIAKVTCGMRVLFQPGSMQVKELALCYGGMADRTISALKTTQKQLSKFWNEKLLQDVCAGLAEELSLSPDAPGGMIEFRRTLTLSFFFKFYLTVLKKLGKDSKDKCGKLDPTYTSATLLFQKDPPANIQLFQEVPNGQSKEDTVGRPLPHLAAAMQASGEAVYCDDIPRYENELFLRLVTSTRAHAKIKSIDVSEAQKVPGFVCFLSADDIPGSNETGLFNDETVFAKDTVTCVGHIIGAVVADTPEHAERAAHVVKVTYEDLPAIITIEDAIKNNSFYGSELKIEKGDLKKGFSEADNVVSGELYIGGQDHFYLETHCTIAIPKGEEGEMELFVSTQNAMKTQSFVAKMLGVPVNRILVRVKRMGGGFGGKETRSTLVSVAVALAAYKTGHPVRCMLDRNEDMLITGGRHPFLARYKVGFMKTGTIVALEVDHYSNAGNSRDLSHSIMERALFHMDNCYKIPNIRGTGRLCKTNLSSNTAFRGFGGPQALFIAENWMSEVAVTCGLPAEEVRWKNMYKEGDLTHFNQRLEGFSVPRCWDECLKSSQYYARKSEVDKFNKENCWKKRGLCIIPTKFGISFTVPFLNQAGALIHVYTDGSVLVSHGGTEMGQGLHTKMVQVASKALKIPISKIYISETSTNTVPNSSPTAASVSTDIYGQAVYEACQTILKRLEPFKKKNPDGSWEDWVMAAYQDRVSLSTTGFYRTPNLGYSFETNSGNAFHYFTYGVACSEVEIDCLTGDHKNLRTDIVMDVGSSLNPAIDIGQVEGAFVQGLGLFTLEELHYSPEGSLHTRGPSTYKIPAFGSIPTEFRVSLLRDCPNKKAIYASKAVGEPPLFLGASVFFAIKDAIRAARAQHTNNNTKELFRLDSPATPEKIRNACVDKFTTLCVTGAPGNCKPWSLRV

With `N=C(NO)N/N=C/c1ccccc1Cl`, the Acceptor activity turned out to be 90.2.
The value for `COc1cccc(OC)c1/C=N/NC(=N)NO` was 13.2; that for `COc1cc(OC)c(/C=N/N=C(\N)NO)c(OC)c1` was 10.8; that for `N=C(NO)N/N=C/c1ccc(O)cc1O` was 72.9.
Molecule `N=C(NO)N/N=C/c1cccc(Cl)c1` displayed an Acceptor activity of 45.4.
Turning to `COc1ccc([N+](=O)[O-])c(/C=N/NC(=N)NO)c1OC`, the Acceptor activity was found to be 22.
Consider `N=C(NO)N/N=C/c1ccccc1Br`, for which the Acceptor activity is given as 72.9.
`COc1ccc(/C=N/NC(=N)NO)c(Cl)c1OC` yielded an Acceptor activity of 155.6.
`N=C(NO)N/N=C/c1ccc([N+](=O)[O-])cc1`: the Acceptor activity is reported as 94.2.
The value for `N=C(NO)N/N=C/c1ccccc1F` was 49.6.
`CN(C)c1ccc(/C=N/NC(=N)NO)cc1`: the Acceptor activity is listed as 41.
The molecule `N=C(NO)N/N=C/c1cccc(O)c1O` registered an Acceptor activity of 43.7.
As to `COc1cc(/C=N/NC(=N)NO)c(Br)c(OC)c1OC`, the Acceptor activity was determined as 119.5.
With `COc1ccc(OC)c(/C=N/N=C(\N)NO)c1` the figure was 42.3; with `N=C(NO)N/N=C/c1ccc(Br)cc1`, 82.1; with `N=C(NO)N/N=C/c1cccc2c1OCO2`, 44.7.
With `N/C(=N\O)N/N=C/c1cccc(F)c1` the figure was 56.2.
With `COc1ccc(/C=N/NC(=N)NO)cc1O` the figure was 68.9; with `COc1ccc(/C=N/NC(=N)NO)cc1`, 50.9.
Consider `N/C(=N\O)N/N=C/c1cccc([N+](=O)[O-])c1`, for which the Acceptor activity was 24.4.
The molecule `COc1cccc(/C=N/NC(=N)NO)c1` displayed an Acceptor activity of 55.
Turning to `N/C(=N\O)N/N=C/c1ccc(Cl)c([N+](=O)[O-])c1`, the Acceptor activity was 42.1.
In the case of `COc1cc(O)c(/C=N/N=C(\N)NO)c(OC)c1`, the Acceptor activity came out at 101.7.
`N=C(NO)N/N=C/c1ccccc1[N+](=O)[O-]` gave an Acceptor activity of 56.4.
`COc1ccc(/C=N/NC(=N)NO)cc1Br`: the Acceptor activity turned out to be 35.6.
The value for `COc1cccc(/C=N/NC(=N)NO)c1O` was 45.5; that for `COc1cc([N+](=O)[O-])c(/C=N/NC(=N)NO)c(Cl)c1OC` was 48.8.
For the molecule `N=C(NO)N/N=C/c1ccc([N+](=O)[O-])cc1[N+](=O)[O-]`, the Acceptor activity is reported as 295.7.
As for `COc1ccc(OC)c([N+](=O)[O-])c1/C=N/NC(=N)NO`, the Acceptor activity came to 47.3.
With `N/C(=N\O)N/N=C/c1ccc(O)c(O)c1O` the figure was 40.5; with `N=C(NO)N/N=C/c1ccc(F)cc1`, 43.2; with `COc1cc(/C=N/NC(=N)NO)cc(OC)c1`, 30.7.
The value for `N=C(NO)N/N=C/c1c(Cl)ccc([N+](=O)[O-])c1[N+](=O)[O-]` was 216.3; that for `COc1cc([N+](=O)[O-])cc(/C=N/NC(=N)NO)c1OC` was 0.8.
With `N=C(NO)N/N=C/c1cc([N+](=O)[O-])ccc1O` the figure was 25.8.
Molecule `N=C(NO)N/N=C/c1ccc(O)cc1` displayed an Acceptor activity of 64.2.
The value for `N=C(NO)N/N=C/c1ccc(Cl)cc1` was 57.9; that for `COc1cc([N+](=O)[O-])c([N+](=O)[O-])c(/C=N/NC(=N)NO)c1OC` was 52.9; that for `COc1cc(/C=N/N=C(\N)NO)cc(OC)c1OC` was 54.6.
`COc1cc(OC)c(OC)cc1/C=N/N=C(\N)NO`: the Acceptor activity is on record as 29.7.
The value for `N=C(NO)N/N=C/c1c(Cl)cccc1[N+](=O)[O-]` was 44; that for `COc1ccccc1/C=N/N=C(\N)NO` was 59.7.
The value for `CCN(CC)c1ccc(/C=N/NC(=N)NO)cc1` was 62.1; that for `N=C(NO)N/N=C/c1ccc(Br)c([N+](=O)[O-])c1` was 35.
The value for `N=C(NO)N/N=C/c1cc(O)ccc1[N+](=O)[O-]` was 31.5; that for `N=C(NO)N/N=C/c1c([N+](=O)[O-])cccc1[N+](=O)[O-]` was 154.5.
Take `COc1cc(Br)cc(/C=N/NC(=N)NO)c1O`: the Acceptor activity was found to be 72.4.
Molecule `N=C(NO)N/N=C/c1c(Cl)ccc(Cl)c1[N+](=O)[O-]` displayed an Acceptor activity of 68.3.
With `N/C(=N\O)N/N=C/c1ccccc1O` the figure was 33.8; with `COc1cc(OC)c(/C=N/NC(=N)NO)cc1Br`, 16.3; with `COc1ccc(/C=N/N=C(\N)NO)c(OC)c1OC`, 81.5.
